Assay outcomes as filed in PubChem.
ATG4B inhibitor: ATG4B (human) cysteine protease inhibition; Q9Y4P1; ATG4B cleavage of LC3-PLA2, NBD-HPC fluorescence, 1 h; inhibition, % at 8.33 µM; 340,000 compounds, 0.51% hits; AID 504462; in the data active = inhibition above about 40%
Target sequence (Q9Y4P1 whole entry, looked up): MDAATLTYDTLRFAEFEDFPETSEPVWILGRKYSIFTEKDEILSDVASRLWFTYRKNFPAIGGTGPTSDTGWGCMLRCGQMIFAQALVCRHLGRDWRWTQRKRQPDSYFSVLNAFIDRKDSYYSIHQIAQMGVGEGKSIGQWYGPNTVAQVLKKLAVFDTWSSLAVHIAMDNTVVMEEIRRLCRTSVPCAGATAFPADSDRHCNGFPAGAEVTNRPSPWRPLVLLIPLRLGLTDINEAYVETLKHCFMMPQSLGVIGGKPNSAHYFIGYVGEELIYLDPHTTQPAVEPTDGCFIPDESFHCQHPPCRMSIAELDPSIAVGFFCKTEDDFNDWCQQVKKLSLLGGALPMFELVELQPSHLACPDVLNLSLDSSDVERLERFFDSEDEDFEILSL
SENP1 FRET inh: blocks the human SENP1 SUMO protease catalytic domain; recombinant SENP1 catalytic domain, CyPet-SUMO1-YPet FRET cleavage; inhibition, % at 10 µM; 360,000 compounds, 0.21% hits; AID 624204;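 active = inhibition at least 30% at 10 µM, raw YFP signal under a set limit, fluorescence ratio 0.5 to 1.5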;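 also: 0% = enzyme with DMSO and 100% = no enzyme wells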
Target sequence (Q9P0U3 419-644 limits assumed): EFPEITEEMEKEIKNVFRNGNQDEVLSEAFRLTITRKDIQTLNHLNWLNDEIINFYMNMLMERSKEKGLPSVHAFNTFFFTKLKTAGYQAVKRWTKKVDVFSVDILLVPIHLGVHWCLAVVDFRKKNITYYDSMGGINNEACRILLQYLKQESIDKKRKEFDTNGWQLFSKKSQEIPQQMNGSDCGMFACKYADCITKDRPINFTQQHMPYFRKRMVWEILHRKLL
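System: Recombinant human SENP1 catalytic domain, His6-tagged | Incubation: Enzyme reaction for 50 min at room temperature, dark | Medium: Tris pH 8 with BME, BSA, NP40 and catalase | Also added: 25 nM SUMO1 FRET substrate | Compound: 10 µM single point, 0.5% DMSO | Measured by: FRET fluorescence in CFP and YFP emission channels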
NadD block: inhibitors of Staphylococcus aureus NadD | 360,000 compounds, 0.78% hits | purified NadD enzyme, colorimetric absorbance read-out | inhibition, % at 20 µM | AID 602399; in the data active = inhibition above about 26%
NR3A LBD binder: modulators (binders) of human NR3A ligand-binding domain. NR3A LBD differential scanning fluorimetry, Tm shift; 0% = protein alone, 100% = glycine-bound protein. Tm shift relative to glycine control, % at 25 µM. 340,000 compounds, 2.5% hits. AID 1259313;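 active = melting temperature shift of at least 10% of the positive control shift, at one fixed dose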
UCH37 inh: inhibitors of human deubiquitinating enzyme UCH37. AID 588478. 330,000 compounds, 0.33% hits. purified proteasome/UCH37, Ub-AMC cleavage fluorescence. Q9Y5K5. inhibition, % (concentration not given with the values);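 active = mean inhibition over replicate wells above about 20%, limit read from the data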;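 also: 0% = compound-free wells with enzyme and 100% = wells lacking proteasome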
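Signal – fluorescence, ex 355 nm, em 460 nm · System – Proteasome-bound UCH37 · Input – 0.15 nM proteasome as dispensed · Timing – 30 min preincubation with enzyme, 25 min cleavage at room temperature · Read-out basis – percent inhibition of cleavage signal versus uninhibited and no-proteasome wells · Medium – Tris-HCl pH 7.4 with ATP-MgCl2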
Starred values were filed as active, the others as inactive. In the library only some 3.6% were active in any assay of this set; here they are far more common.

`CC(=NNC(=O)C1CC1)c1ccc(N2CCOCC2)cc1` gave UCH37 inh 3.
`CC(C)COc1cccc(-c2cc(C(=O)NN=Cc3ccncc3)c3ccccc3n2)c1` gave UCH37 inh 3.
CC(=NNC(=O)COc1cccc(Cl)c1)c1ccc2c(c1)OCCO2 was read as UCH37 inh 2.
COC(=O)C1=NN(C(=O)c2cccc(Br)c2)C(O)(c2ccc(Cl)cc2)C1 (stereo not given) was read as ATG4B inhibitor 16, SENP1 FRET inh 65*, NadD block -10, NR3A LBD binder 1 and UCH37 inh 0.
`Cc1ccc(CNC(=O)COc2ccc(S(=O)(=O)N3CCOCC3)cc2)cc1` gave ATG4B inhibitor -2, SENP1 FRET inh 1, NadD block -10, NR3A LBD binder 10* and UCH37 inh 1.
For Cn1nccc1C(=O)Oc1ccc(C=NNC(=O)c2ccccc2O)cc1 the results were UCH37 inh -2.
`Cc1cc(C)n(-c2ccc(C(=O)Nc3cccc([N+](=O)[O-])c3)cc2)n1` gave ATG4B inhibitor -6, SENP1 FRET inh -1, NadD block -1, NR3A LBD binder 19* and UCH37 inh 4.
For COC(=O)NN=Cc1cc(Cl)cc(Cl)c1OCc1ccccc1 the results were UCH37 inh 3.
Screening C#CCOCCOCCOCCNc1nc(N2CCOCC2)nc(N2CCN(C(=O)CCCCCCCCCCNC(=O)[C@@H](CCSC)n3cc(CCO)nn3)CC2)n1 returned ATG4B inhibitor -17, SENP1 FRET inh 1, NadD block -5, NR3A LBD binder -1 and UCH37 inh 0.
`Cc1cccc(C(=O)Oc2c(Br)cc(Br)cc2C=NNC(=O)c2ccncc2)c1` gave UCH37 inh 1.
For O=C(NN=Cc1cc2c(cc1Br)OCO2)c1cccnc1 the results were UCH37 inh 9.
For Cc1[nH]n(-c2ncc(-c3ccccc3)s2)c(=O)c1C(c1ccc(Cl)cc1)C(C#N)C#N (stereo not given) the results were ATG4B inhibitor 30, SENP1 FRET inh 4, NadD block 8, NR3A LBD binder 12* and UCH37 inh 1.
Screening COc1ccc(NC(=O)Nc2cccs2)cc1Cl returned ATG4B inhibitor -9, SENP1 FRET inh 1, NadD block 5, NR3A LBD binder 30* and UCH37 inh 1.
Screening O=C(NN=Cc1ccccc1C(F)(F)F)c1ccc2nc[nH]c2c1 returned UCH37 inh 3.
For CC(=O)c1ccc2noc(-c3ccc(Cl)cc3)c2c1 the results were ATG4B inhibitor -4, SENP1 FRET inh -41, NadD block -7, NR3A LBD binder 1 and UCH37 inh -5.
For Cn1c2ccccc2c2cc(/C=N/NC(=O)c3cc(O)cc(O)c3)ccc21 the results were ATG4B inhibitor -16, SENP1 FRET inh -3, NadD block 19 and NR3A LBD binder 28*.
`CC(=O)N(C)/C=C1\Sc2ccccc2C1=O` gave ATG4B inhibitor 9, SENP1 FRET inh -143, NadD block 3, NR3A LBD binder 14* and UCH37 inh 2.
`Cc1ccc(NC(=S)Nc2ccc(OC(F)F)c(Cl)c2)cc1Cl` gave ATG4B inhibitor 8, SENP1 FRET inh 1, NadD block -3, NR3A LBD binder 38* and UCH37 inh 4.
Screening CC(C)C[C@H]1CNC(=S)N1C[C@H]1CCCN1C[C@H](Cc1ccc(O)cc1)N1C[C@H](Cc2ccccc2)N(CC2CCCCCC2)C1=S returned SENP1 FRET inh 1 and NadD block 18.
Screening N#CC(=NNc1ccc(Cl)c(Cl)c1)C(=O)C1CC1 returned UCH37 inh 3.
Screening O=C(NC(NC(=S)Nc1ccccc1)C(Cl)(Cl)Cl)c1cccc(Cl)c1 (stereo not given) returned ATG4B inhibitor -7, SENP1 FRET inh -3, NadD block 1, NR3A LBD binder 24* and UCH37 inh -6.
C[C@H](CO)N1C[C@H](C)[C@@H](CN(C)S(C)(=O)=O)Oc2ccc(NC(=O)Nc3ccc(C(F)(F)F)cc3)cc2C1=O was read as ATG4B inhibitor -4, SENP1 FRET inh 0, NadD block 5, NR3A LBD binder 2 and UCH37 inh 1.
`CCCCCCCCCCS(=O)(=O)N/N=C/c1ccc([N+](=O)[O-])cc1` gave ATG4B inhibitor -1, SENP1 FRET inh 1, NadD block 16 and NR3A LBD binder 31*.
Screening COc1cccc(C2NC(c3cccc(OC)c3O)C(C)C(=O)C2C)c1O (stereo not given) returned ATG4B inhibitor 2, SENP1 FRET inh 0, NadD block 2, NR3A LBD binder 1 and UCH37 inh 2.
Cc1ccc(-n2c(C)cc(/C=N/NC(=O)Cn3c4ccccc4c(=O)c4ccccc43)c2C)cc1 was read as ATG4B inhibitor 20, SENP1 FRET inh -42, NadD block 37* and NR3A LBD binder 5.
For CCc1ccc(N2C(=O)CN(Cc3ccccc3)C2=S)cc1 the results were ATG4B inhibitor 12, SENP1 FRET inh 3, NadD block -7, NR3A LBD binder 1 and UCH37 inh 3.
For CC(=NNC(=O)c1ccccc1O)c1ccc(N2C(=O)C3CCCCC3C2=O)cc1 (stereo not given) the results were UCH37 inh 8.
`COc1cc(NC(=O)c2ccc(NS(=O)(=O)c3c(C)noc3C)cc2)cc(OC)c1` gave ATG4B inhibitor -2, SENP1 FRET inh 1, NadD block -9, NR3A LBD binder 19* and UCH37 inh 1.
`COCCN(CCOC)C(=O)c1sc2nc(-c3ccccc3)cn2c1C` gave ATG4B inhibitor -3, SENP1 FRET inh 5, NadD block 3, NR3A LBD binder -1 and UCH37 inh 3.
Screening COc1ccc(CN(C)C(c2ccccc2)c2nnnn2-c2ccccc2C)c(OC)c1C (stereo not given) returned ATG4B inhibitor -1, SENP1 FRET inh 0, NadD block 2, NR3A LBD binder 15* and UCH37 inh 3.
`O=C(Cc1ccccc1Cl)Nc1ccc(S(=O)(=O)Nc2nccs2)cc1` gave ATG4B inhibitor 2, SENP1 FRET inh 1, NadD block -2, NR3A LBD binder -11 and UCH37 inh 1.
CC(=NNC(=O)C1(C)CC1(Br)Br)c1cccc(NC(=O)c2ccc(C)o2)c1 (stereo not given) was read as UCH37 inh 4.
Screening COc1cccc(NC(=O)CN(C)C(=O)c2cc(-c3cccc(Br)c3)nc3ccccc23)c1 returned ATG4B inhibitor -21, SENP1 FRET inh 0, NadD block 7, NR3A LBD binder 18* and UCH37 inh 2.
Screening CCOc1ccc(N(C)c2ccc(/C=C3/SC(=S)NC3=O)cc2)cc1 returned ATG4B inhibitor 6, SENP1 FRET inh -27, NadD block 20 and NR3A LBD binder -1.
